# Rad51 HR inh: human RAD51 strand exchange inhibitors, primary screen, biochemical, fluorescence. DNA repair protein RAD51 homolog 1 (Homo sapiens), Q06609. hRad51 DNA strand exchange, fluorescence dequenching. AID 1385, 2008. inhibition, % at 10 µM. actives 0.085% (n = 200,000);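 active = inhibition above 40% at the single screening dose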;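 also: 0% = DMSO control wells and 100% = blanks with heterologous ssDNA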
#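 material = hRad51 filaments on single-stranded DNA | reagent = Donor/quencher-labelled 47-bp dsDNA substrate | compound = 10 µM final, single point | schedule = strand-exchange reaction 15 min at room temperature | measured by = fluorescein emission 520 nm, excitation 485 nm | read-out basis = % inhibition versus plate control and blank means | benchmarks = plate controls and plate blanks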
# Hck-Nef inh: inhibitors of Nef-activated human Hck kinase, primary screen, biochemical, Z-Lyte FRET, 384-well, Hck-YEEI; Tyrosine-protein kinase HCK (Homo sapiens), P08631; Recombinant Hck-YEEI plus Nef, Z-Lyte FRET kinase assay; inhibition, % at 20 µM; actives 0.68% (n = 220,000);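 active = Hck-Nef kinase inhibition above about 50%, limit read from the data; inactive = inhibition below that limit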;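 also: 0% = DMSO with Hck plus Nef and 100% = Hck alone without Nef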
# Target sequence (P08631 whole entry, looked up): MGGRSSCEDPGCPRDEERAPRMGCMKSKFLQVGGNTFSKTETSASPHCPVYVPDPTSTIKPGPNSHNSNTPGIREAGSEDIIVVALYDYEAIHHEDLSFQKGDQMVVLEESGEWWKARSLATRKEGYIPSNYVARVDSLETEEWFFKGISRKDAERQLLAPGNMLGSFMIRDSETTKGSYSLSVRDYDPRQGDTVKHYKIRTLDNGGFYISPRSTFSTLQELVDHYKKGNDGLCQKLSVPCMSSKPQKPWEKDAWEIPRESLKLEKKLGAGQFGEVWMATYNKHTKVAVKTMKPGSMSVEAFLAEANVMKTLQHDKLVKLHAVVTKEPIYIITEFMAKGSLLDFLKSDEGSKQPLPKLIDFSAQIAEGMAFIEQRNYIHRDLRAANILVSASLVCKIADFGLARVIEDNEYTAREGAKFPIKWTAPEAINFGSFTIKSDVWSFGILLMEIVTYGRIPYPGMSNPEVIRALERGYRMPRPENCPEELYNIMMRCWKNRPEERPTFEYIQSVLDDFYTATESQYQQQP
# H9c2 TAG inh: inhibitors of triacylglycerol accumulation, primary screen, cell-based, uHTS, fluorescence, H9c2; H9c2 cells, Nile Red lipid (TAG) fluorescence; cells loaded with 200 µM oleic acid; inhibition, % at 12.5 µM; actives 0.66% (n = 230,000);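 active = pattern-corrected inhibition of lipid staining of at least 50% with the nuclear-stain viability signal not falling by more than 50%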;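 also: 0% = DMSO wells and 100% = triacsin C control wells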
# Mdm2 ligase inh: MDM2-luciferase reporter signal enhancers, primary screen, MDM2 E3 ligase inhibitor project, cell-based, luminescence, 1536-well; E3 ubiquitin-protein ligase Mdm2 (Homo sapiens), Q00987; cell-based MDM2 ubiquitination luciferase reporter, 2 h; 0 = plate control, 100 = twice control, blank-subtracted; signal enhancement, % at 5 µM; actives 0.11% (n = 210,000);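 active = signal enhancement of 30% or more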;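 also: luminescence tracks abundance of the self-degrading MDM2-luciferase fusion protein; higher signal means inhibition of MDM2 E3 ligase activity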
#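 system = mammalian cells stably expressing self-ubiquitinating, self-degrading MDM2 E3–luciferase fusion | quantity = 2000 cells per well seeded | incubation = 4 h cell settling then 2 h compound exposure, 37 °C | signal = SteadyLite luminescence, 15 min reagent step | benchmarks = plate control and blank wells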
# PKD1 kinase inh: inhibitors of human PKD1 kinase, biochemical, fluorescence polarization. PKD1 kinase fluorescence polarization assay. inhibition, % (concentration not given with the values). actives 0.056% (n = 200,000); in the data active = inhibition above about 50%
# PERK inhibitor: block of dimerizer-induced PERK translation repression, primary screen, PERK inhibitor project, CHO PERK-DD cells, SEAP luminescence, HTS; Eukaryotic translation initiation factor 2-alpha kinase 3 (Homo sapiens), Q9NZJ5; CHO PERK-DD fusion, SEAP luminescence translation reporter; inhibition, % at 5.6 µM; actives 0.17% (n = 220,000); AID 1416, 2008;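 active = inhibition above the mean inhibition of all tested compounds plus 3 SD, set separately per screening campaign, cut at about 2.9% in these data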;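 also: PERK kinase domain activated by AP20187 dimerizer at 100 nM; 0% = DMSO with dimerizer and 100% = rapamycin at 8.4 µM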
# Hck Nef conf: retest of Hck:Nef kinase inhibitor hits, confirmation, biochemical, Z-Lyte FRET, 384-well, p-Tyr peptide counterscreen | actives 28% (n = 1,300) | calls only at 10 µM | AID 463188, 2010 | Recombinant Hck-YEEI:Nef, Z-Lyte FRET kinase assay | shares compounds with Hck-Nef inh;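 active = average inhibition of at least 50%, with Z-scores no higher than 3 in both the phospho-tyrosine peptide and fluorescence counterscreens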
# * = called active by the depositor; i = inactive; . = no result given; + = active, no number. Hits are enriched below; roughly 1.3% of the tested compounds scored in any of these assays.
SMILES,Rad51 HR inh,Hck-Nef inh,H9c2 TAG inh,Mdm2 ligase inh,PKD1 kinase inh,PERK inhibitor,Hck Nef conf
Cc1ccccc1NC(=O)Cc1nc(CSc2nnc(-c3ccc4c(c3)OCO4)o2)cs1,0.0,4.7,17.2,-16.0,-1.2,-0.5,.
O=C(CSc1nc2ccccc2n1CCc1ccccc1)c1ccc(O)c(O)c1,.,189.3*,10.0,-3.9,-5.2,1.3,+
CCOc1ccc(NS(=O)(=O)c2ccc(C(=O)N(C)CCc3ccc(OC)c(OC)c3)cc2)cc1,.,.,-14.0,.,.,.,.
CCN(CC)C(=O)Cc1c(O)c2ccccc2[nH]c1=O,2.5,55.8*,6.1,-2.5,.,1.3,+
O=C(C[C@@H]1C/C=C/CCCC(=O)O[C@H](c2ccccc2)CNC1=O)N[C@H](CO)Cc1ccccc1,.,.,0.6,.,.,.,.
CN1C(=O)c2cccc3c(N(C)C)ccc(c23)C1=O,.,.,-1.5,.,.,.,.
COc1ccc(Oc2nc(OC)cc(OC)n2)cc1,-10.2,16.1,-3.1,-14.3,-5.0,-0.7,.
COc1cccc(CC(=O)OCC(=O)NCCc2ccc(F)cc2)c1,.,.,-7.5,.,.,.,.
CCOC(=O)Cn1nc(NC(=O)COc2ccc(F)cc2)cc1C,.,.,-6.0,.,.,.,.
c1ccc(Nc2ccnc(Nc3ccccc3)n2)cc1,-7.8,100.5*,-18.2,0.2,.,-1.5,+
O=C(O)c1cccc(-n2cccc2/C=C2/NC(=O)N(c3cccc(Cl)c3)C2=O)c1,-32.1,46.9,-3.0,-4.1,.,1.7,.
O=C(Cn1c2ccc(F)cc2c2nc3n(c(=O)c21)CCS3)Nc1ccc(Cl)cc1F,-12.6,60.7*,-1.0,-8.6,-11.0,-1.0,i
O=C1NN(c2cccc(Br)c2)C(=O)/C1=C/c1ccc(-c2cc([N+](=O)[O-])ccc2O)o1,18.8,98.3*,-3.2,.,.,1.7,+
COc1ccccc1/C=C/C=c1\sc2nc(=O)c(Cc3ccccc3)nn2c1=O,-2.9,80.7*,0.8,-8.1,.,-0.7,+
O=c1ccc(/C=C/c2ccccc2)nn1Cc1ccc(Cl)cc1Cl,-8.4,2.2,0.5,-15.3,2.6,1.2,.
N#CCC(=O)Nc1ccc(C(=O)OCC(=O)N2CCCC2=O)cc1,.,.,-6.6,.,.,.,.
CCc1cc(=O)oc2cc3occ(-c4ccc(OC)c(F)c4)c3cc12,8.8,57.5*,.,0.3,-2.9,0.8,i
NC(=O)CC(NC(=O)Cc1cccc2ccccc12)c1ccc(NCCOc2ccccc2)c([N+](=O)[O-])c1 (stereo unspecified),4.2,53.1*,-14.5,13.1,.,.,i
Cc1ccc(S(=O)(=O)N2CCCCC2)cc1C(=O)Nc1ccc(S(=O)(=O)Nc2ncccn2)cc1,-10.7,19.9,3.2,-0.7,.,0.7,.
O=[N+]([O-])c1ccc(/C=N/n2cn[nH]c2=S)cc1,12.2,104.9*,-5.9,-7.7,.,1.4,.
Nc1nn(-c2ccccc2)c(N)c1N=Nc1cccc(F)c1,-1.3,5.9,53.6*,-11.4,.,0.7,.
COc1cc([N+](=O)[O-])ccc1-c1ccc(/C=N/NC(=O)c2ccccc2O)o1,-18.7,73.6*,.,-11.2,.,1.9,i
NC(=S)n1[nH]c(-c2ccc([N+](=O)[O-])cc2)c(N=Nc2ccc(Cl)cc2)c1=O,0.6,71.2*,11.7,-29.6,-4.4,-0.1,+
CCOc1ccc2nc(NC(=O)Cc3cccs3)sc2c1,12.1,8.5,64.3*,-13.0,-3.8,-1.1,.
O=C(NC(=S)Nc1ccc(Cl)cn1)c1cc([N+](=O)[O-])ccc1N1CCOCC1,.,.,3.1,.,.,.,.
SMILES,Rad51 HR inh,Hck-Nef inh,H9c2 TAG inh,Mdm2 ligase inh,PKD1 kinase inh,PERK inhibitor,Hck Nef conf
CCN1/C(=C/C(=O)c2ccco2)Sc2ccccc21,-12.8,95.4*,.,-3.6,4.8,-0.6,.
CCOC(=O)c1cnc2c(-c3ccc(F)cc3)cnn2c1C(F)(F)F,1.3,81.9*,-10.7,-19.1,-5.9,1.5,i
COc1ccc(Cn2ccnc2SCC(=O)Nc2ccc(F)cc2F)cc1,.,.,-14.1,.,.,.,.
COc1cc(/C=N/NC(=O)c2ccncc2)ccc1O,.,.,4.0,.,.,.,.
CC(=O)n1cc(N(C(=O)CCl)c2ccccc2)c2ccccc21,.,22.8,65.3*,-2.8,.,-0.1,.
O=C(Nc1cccc(/C=C/c2nc3ccccc3c(=O)[nH]2)c1)c1ccccc1Cl,1.8,22.9,13.2,-16.1,.,-2.3,.
CCc1nnc(NS(=O)(=O)c2ccc(NC(=S)NC(=O)/C=C/c3ccc(C(C)C)cc3)cc2)s1,-4.2,65.2*,.,-9.2,3.5,0.4,+
CCC(Oc1ccccc1)C(=O)Nc1ccc(C)c(S(=O)(=O)N2CCOCC2)c1 (stereo unspecified),.,.,-7.2,.,.,.,.
CC(C)c1ccc(CC(=O)N2CCC2(C)C(=O)NCCC#N)cc1 (stereo unspecified),.,.,8.0,.,.,.,.
CCN(CC)S(=O)(=O)c1cc(NC(=O)c2ccc(-n3cncn3)c([N+](=O)[O-])c2)ccc1C,.,.,-17.0,.,.,.,.
Oc1ccccc1Nc1nc(NCC2CCCO2)c2ccccc2n1 (stereo unspecified),.,-1.9,13.4,-4.8,-5.0,-0.5,.
COc1ccc(CCN(C)C2CCCN(S(=O)(=O)c3ccccc3)C2)cc1OC (stereo unspecified),.,.,-20.8,.,.,.,.
CC1(C)Cc2c(C#N)c(NCC3CCCO3)nc(-c3ccco3)c2CO1 (stereo unspecified),-7.6,55.9*,11.5,-10.2,-1.2,-0.2,i
Cc1cc(C)n(-c2nc3c(c(=O)[nH]c(=O)n3C)n2Cc2ccc(F)cc2)n1,65.7*,1.2,0.2,-3.8,-10.0,-0.5,.
CCOC(=O)N1CN(C(=O)OCC)CN(C(=O)OCC)C1,-16.1,3.1,.,-13.8,.,1.0,.
COC(=O)c1sc2ncccc2c1OCc1c(Cl)cccc1Cl,-6.5,55.4*,.,-7.7,4.2,0.3,i
COC(=O)C1=CN(C)C=C(C(=O)OC)C1c1ccccc1Cl,6.2,70.4*,38.9,-8.4,-0.1,-1.1,.
O=C(CCc1c[nH]c2ccccc12)N1CCN(S(=O)(=O)c2ccc(F)cc2)CC1,.,.,13.9,.,.,.,.
Cc1ccc(C)n1Cc1ccc(C(=O)O)cc1,3.8,73.9*,.,-9.1,2.1,1.6,i
O=[N+]([O-])c1cc(Cc2ccccc2)cc(C=Nc2ccc(N3CCOCC3)cc2)c1O,.,30.9,.,.,4.0,0.3,.
N#C/C(=C\c1ccc(OC(=O)c2ccc(Br)s2)cc1)c1nc2ccccc2[nH]1,1.0,35.4,.,-0.5,5.9,0.9,.
COc1ccc(S(N)(=O)=O)cc1C(=O)N(C)CC(=O)Nc1ccc(N2CCOCC2)cc1,.,.,6.6,.,.,.,.
